Screens as filed in PubChem BioAssay.
PostGolgi ctrl: yeast control strain growth, post-Golgi counter-screen; inhibition, % at 10 µM; 98,000 compounds, 5% hits; efflux-deficient yeast background strain, growth absorbance A615, 16 h; AID 738
EphB4 antag: EphB4-ephrin-B2 interaction antagonism; P54760; EphB4 LBD / TNYL-RAW-Alexa532 peptide, fluorescence polarization; inhibition, % at 7 µM; 97,000 compounds, 0.15% hits; AID 720;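 active = inhibition above the screen-wide mean inhibition plus 3 SD, cut at about 15% in these data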
HIV Rev-RRE inh: HIV Rev-RRE protein-RNA interaction inhibition; Rev peptide-RRE RNA binding, FRET; 97,000 compounds, 0.79% hits; inhibition, % at 8 µM; AID 704;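 active = inhibition above the screen-wide mean plus 3 SD, cut at about 35% in these data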
Target sequence (P05866 whole entry, looked up): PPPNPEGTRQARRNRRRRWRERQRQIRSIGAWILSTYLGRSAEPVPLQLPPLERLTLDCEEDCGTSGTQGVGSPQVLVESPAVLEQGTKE
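Test system – labelled RRE RNA duplex and labelled Rev peptide · Signal – fluorescein-to-Cy5 FRET, 480 nm excitation · Evaluation – % inhibition of FRET ratio versus controls · Benchmarks – DMSO low control, neomycin B high control · Incubation – 5 min RNA-compound premix plus 15 min binding step, 25 °C · Medium – HEPES pH 7.5 salt buffer with EDTA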
PostGolgi yeast: growth inhibition of a yeast mutant, post-Golgi transport screen; post-Golgi transport phenotypic cell assay; inhibition, % at 10 µM; 98,000 compounds, 0.9% hits; AID 739;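 note: yeast cells grown in 1536-well plates; yeast grown about 18 h at 30C before absorbance read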
Plk1 PBD FP: inhibitors of human Plk1 polo box domain binding; P53350; Plk1 PBD phosphopeptide binding, fluorescence polarization; inhibition, %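 (tested at about 20 µM)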; 97,000 compounds, 0.13% hits; in the data active = inhibition above about 34%, passing the limit was not always enough
PLK1 kinase inh: blocks human PLK1 kinase activity; recombinant PLK1 kinase, TR-FRET peptide phosphorylation; inhibition, % at 10 µM; 97,000 compounds, 0.53% hits;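 active = inhibition of 50% or more in the single-concentration screen; inactive = inhibition below 50%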
Hits are given with their value; – = inactive; · = no result shown; [ ] = dose if it differs, or a comment. In the library only some 6.4% were active in any assay of this set; here they are far more common. Cut-off read from the data, not from the text of the source, unless noted: active = inhibition above about 30%; inactive = the rest.

SMILES | PostGolgi ctrl | EphB4 antag | HIV Rev-RRE inh | PostGolgi yeast | Plk1 PBD FP | PLK1 kinase inh
COc1ccc(Oc2nc3ccccc3n(C)c2=O)cc1 | – | – | – | – | – | –
O=C(Nc1ccccc1F)c1ccc(COc2ccc(Cl)cc2Cl)o1 | · | – | – | · | – | –
Clc1cccc(CSc2ncn(-c3ccccc3)n2)c1 | · | – | – | · | – | –
CCNC(=O)N1CCNC(=O)C1CC(=O)OC (centres undefined) | 31 | – | – | – | – | –
Cc1nc(C)c(C(=O)NCc2ccccc2Cl)o1 | – | – | – | – | – | –
O=C(CC12CCC(CC1)C2)NCc1ccc2c(c1)OCO2 | · | – | – | · | – | –
COc1c2c(nc3occc13)C(CCC(C)(C)O)(OC)C(O)CC2 (centres undefined) | 30 | – | – | – | – | –
CCCC(c1nnnn1Cc1ccco1)N1CCN(C(=O)c2ccco2)CC1 (centres undefined) | – | – | – | – | – | –
O=C(CC1Oc2ccccc2NC1=O)NC1CCCC1 (centres undefined) | – | – | – | – | – | 69
CCc1cc2cc(C(=O)N3CCN(Cc4ccccc4)CC3)sc2s1 | 35 | – | – | – | – | –
O=C(CN1C(=O)NC2(CCCc3ccccc32)C1=O)N1CCN(C(=O)c2ccco2)CC1 (centres undefined) | – | – | – | – | – | –
CCOC(=O)c1c(C)oc2c1c(C(c1cccnc1)N1CCCCC1)c(O)c1ccccc12 (centres undefined) | 52.7 | – | – | – | – | –
COc1ccc(-c2nc(-c3ccccc3)nc(N3CCN(C)CC3)c2C#N)cc1 | 33 | – | – | – | – | –
CCOC(=O)c1ccccc1NC(=O)c1cccc2c1C(=O)N(C1CCN(C(=O)OCC)CC1)C2 | – | – | – | – | – | –
CCCNS(=O)(=O)c1ccc(CCC(=O)N2CCN(c3ccc(OC)cc3)CC2)cc1 | 53 | – | – | – | – | –
N#Cc1sc2nc(-c3ccccc3)cc(-c3ccco3)c2c1N | – | – | 37.0 | – | – | –
CCN(CC)S(=O)(=O)c1ccc(C(=O)N2CCCCC2)cc1 | – | – | – | – | – | –
CC1CCc2nn(CC(=O)NCCC3=CCCCC3)cc2C1 (centres undefined) | 37 | · | · | – | · | ·
CN(C)S(=O)(=O)c1cccc(NC(=S)Nc2cc(Cl)cc(Cl)c2)c1 | 84 | – | – | 97 | – | –
O=[N+]([O-])c1cc(-n2cnnn2)ccc1N1CCC(Cc2ccccc2)CC1 | 74 | – | – | – | – | –
O=C(c1ccccc1C(F)(F)F)N1CCN(S(=O)(=O)c2ccccc2)CC1 | – | – | – | – | – | –
Cc1ccc(S(=O)(=O)CC(=O)Nc2nc(-c3ccccc3)cs2)cc1 | 63 | – | – | – | – | –
O=C(c1ccco1)N1CCN(S(=O)(=O)c2ccc3c(c2)CCN3C(=O)C2CC2)CC1 | – | – | – | – | – | –
CC(C)C(c1nnnn1Cc1ccco1)N1CCN(c2nc3ccccc3s2)CC1 (centres undefined) | 41.1 | · | · | – | · | ·
COC(=O)\C(C(C)=O)=C(/C=C/C=C/C=C/N(C)C)N(C)C | – | – | 82 | – | – | –
SMILES | PostGolgi ctrl | EphB4 antag | HIV Rev-RRE inh | PostGolgi yeast | Plk1 PBD FP | PLK1 kinase inh
O=C1c2ccccc2-c2onc3ccc(Oc4ccccc4)c1c23 | · | – | 64 | · | – | –
CCOC(=O)C1CCN(Cc2ccc(F)cc2)CC1 | · | – | – | · | – | –
CN(C(=O)COc1cc(=O)n(C)c2ccccc12)c1ccc(Cl)cc1 | – | – | – | – | – | –
COCCCNC(=O)/C=C/c1ccc(Cl)cc1Cl | – | – | – | – | – | –
Cc1cc(C(=O)OCC(=O)Nc2nc(-c3ccccc3)cs2)c(C)o1 | – | · | · | – | · | ·
Cc1ccccc1NC(=O)C1CCN(c2cc(-c3ccccc3)nc3ncnn23)CC1 | · | – | – | · | – | –
Nc1ncc(-c2nnnn2-c2ccc(Cl)cc2)c(-c2ccc(Cl)cc2)n1 | 36.4 | – | – | – | – | –
COc1cccc(-c2nnc(SCC(N)=O)n2-c2ccc(Cl)cc2)c1 | – | – | – | – | – | –
Cc1cc(C(=O)NCc2ccco2)no1 | – | – | – | 30.3 | – | –
O=C(CSc1nnc(-c2cccs2)n1Cc1ccco1)Nc1ccc2c(c1)OCO2 | – | – | – | – | – | –
CC1(c2ccc(Cl)cc2)NC(=O)N(CC(=O)N2CCCC2)C1=O (centres undefined) | – | – | – | – | – | –
CC(C)CC(c1nnnn1Cc1ccco1)N1CCN(c2cccc(Cl)c2)CC1 (centres undefined) | 39.9 | – | – | – | – | –
CC(=O)NC(CCS(C)(=O)=O)C(=O)Nc1cc(Cl)ccc1Cl (centres undefined) | 32.1 | · | · | – | · | ·
CCC(=O)c1cc(F)c(N2CCN(S(=O)(=O)c3ccc(C)cc3)CC2)cc1C | 35 | – | – | – | – | –
Cc1ccc(NC(=O)c2ccc3ccccc3n2)nc1 | 34 | – | – | – | – | –
CCn1c(SCC(=O)Nc2nc(-c3ccccc3)cs2)nnc1-c1ccccc1 | 58 | – | – | – | – | –
Cc1ccc(-c2csc(/C(C#N)=C(\O)CN3CCN(C(=O)c4ccco4)CC3)n2)cc1 | – | · | · | – | · | ·
CN(C)C(=O)N1CCN(C(=O)N2CCOCC2)CC1 | · | – | – | · | – | –
CC(=O)c1cc(NC(=O)c2ccc(Cl)cc2)c(=O)oc1/C=C/N(C)C | – | – | 129[fluorescence artefact?] | – | – | –
CSc1nc2ccc(NS(=O)(=O)c3ccc4c(c3)OCCO4)cc2s1 | 32 | · | · | – | · | ·
CNc1ccc(Br)cc(C(=O)/C=C/c2cc(OC)ccc2OC)c1=O | · | – | 55 | · | – | –
CC(=O)c1ccc(-n2nnnc2SCC(=O)NNC(=O)c2ccco2)cc1 | 43 | – | – | – | – | –
CC(=O)c1ccc(-n2nnnc2SCC(=O)N2CCc3ccccc3C2)cc1 | – | 18 | – | – | – | –
O=C(O)Cn1nc(C(F)(F)F)c2c1CCC2 | – | – | – | – | – | –
O=C(CSc1nnc(CNc2ccc(Cl)cc2)o1)Nc1nc2ccccc2s1 | – | – | – | – | – | 55.8
Cc1cccc(CN2C(=O)N/C(=C/c3cc(C)n(-c4cc(C)ccn4)c3C)C2=O)c1 | – | – | – | – | – | –
CC(C)OC(=O)CSc1nnc(-c2ccccc2)n1N | – | – | – | – | – | –
